Experimental data as given in ChEMBL document CHEMBL5653612, “Catalytic site remodelling of the DOT1L methyltransferase by selective inhibitors” (Nat Commun, 2012).
Calls of active or inactive are those of the source. No cut-off for these calls is given here.

How the values were obtained:
Rattus norvegicus [1] = species: Rattus norvegicus; assay: Inhibition of rat central GABAA receptor at 1 uM by muscimol radioligand binding assay relative to control
[2] = biological target: D(2) dopamine receptor (Homo sapiens) (UniProt P14416); assay: Inhibition of human dopamine D2s receptor at 1 uM relative to control
[3] = biological target: Sodium-dependent noradrenaline transporter (Homo sapiens) (UniProt P23975); assay: Inhibition of human norepinephrine transporter at 1 uM relative to control
cells [4] = conditions: Homo sapiens, A-431
[5] = biological target: Histone-lysine N-methyltransferase EHMT1 (Homo sapiens) (UniProt Q9H9B1); assay: Inhibition of EHMT1 (unknown origin) using H3 1-25 peptide in presence of SAM
How it was run: (§1)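 Radiometric methyltransferase panel in which 3H-SAM, at or below each enzyme's Km, methylates biotinylated peptide substrates. They were quenched with 7.5 M guanidine-HCl, diluted, captured on streptavidin flash plates for 1 h, and counted by scintillation.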

[6] = biological target: Histone-lysine N-methyltransferase SETDB1 (Homo sapiens) (UniProt Q15047); assay: Inhibition of SETDB1 (unknown origin) using H3 1-25 peptide in presence of SAM; how it was run: as §1
[7] = biological target: Adenosine receptor A2a (Homo sapiens) (UniProt P29274); assay: Inhibition of human Adenosine 2A receptor at 1 uM relative to control
[8] = biological target: Prostaglandin E2 receptor EP4 subtype (Homo sapiens) (UniProt P35408); assay: Inhibition of human EP4 receptor at 1 uM relative to control
[9] = Apparent permeability across basolateral to apical side in human Caco-2 cells at 10 uM incubated for 90 mins at pH 7.4 by LC/MS analysis; format: ADME, cell-based; conditions: Caco-2, pH 7.4
Cord blood cell [10] = assay: Cytotoxicity against human Cord blood cell habouring MIL-AF9 fusion protein assessed as reduction in cell viability at 1 to 5 uM incubated for 14 days by resazurin dye based […] assay; format: functional; conditions: dose 1-5 µM, time 14.0 day
How it was run: (§2)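 Transformed human cord blood cells were cultured with DMSO or inhibitor at 1 and 5 μM for 14 days. Resazurin (0.1 mg ml−1) was added for 4 h and resorufin fluorescence was read. Data are from at least two independent experiments, each with three repeats, shown as s.e. of the mean.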

Rattus norvegicus [11] = species: Rattus norvegicus; assay: Inhibition of rat Calcium 2 channel L, dihydropyridine site at 1 uM relative to control
[12] = biological target: Muscarinic acetylcholine receptor M3 (Homo sapiens) (UniProt P20309); assay: Inhibition of human muscarinic acetylcholine M3 receptor at 1 uM relative to control
[13] = biological target: 5-hydroxytryptamine receptor 2B (Homo sapiens) (UniProt P41595); assay: Inhibition of human 5HT2B receptor at 1 uM relative to control
hERG (KCNH2) = hERG (KCNH2) (Homo sapiens, UniProt Q12809); assay: Inhibition of human ERG at 1 uM relative to control; format: toxicity
[14] = biological target: Alpha-2A adrenergic receptor (Homo sapiens) (UniProt P08913); assay: Inhibition of human Adrenergic alpha 2A receptor at 1 uM relative to control
MOLM-13 = assay: Inhibition of Meis1 level in human MOLM-13 cells at 1 uM measured after 7 days by SYBR green staining based PCR analysis; format: functional, cell-based; conditions: time 7.0 day
How it was run: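 RNA was extracted with Qiazol and reverse-transcribed. SYBR green qPCR used gene-specific primer pairs for HOXA9 and Meis1.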

[15] = biological target: Histone-lysine N-methyltransferase 2A (Homo sapiens) (UniProt Q03164); assay: Inhibition of MLL (unknown origin) using H3 1-25 peptide in presence of SAM; how it was run: as §1
[16] = biological target: Adenosine receptor A1 (Homo sapiens) (UniProt P30542); assay: Inhibition of human Adenosine A1 receptor at 1 uM relative to control
[17] = biological target: Histone-lysine N-methyltransferase SETD7 (Homo sapiens) (UniProt Q8WTS6); assay: Inhibition of SETD7 (unknown origin) using H3 1-25 peptide in presence of SAM; how it was run: as §1
Rattus norvegicus [18] = species: Rattus norvegicus; assay: Inhibition of rat central imidazoline receptor 2 at 1 uM relative to control
[19] = biological target: Cannabinoid receptor 1 (Homo sapiens) (UniProt P21554); assay: Inhibition of human CB1R at 1 uM relative to control
[20] = biological target: Histone-lysine N-methyltransferase EHMT2 (Homo sapiens) (UniProt Q96KQ7); assay: Inhibition of G9a (unknown origin) using H3 1-25 peptide in presence of SAM; how it was run: as §1
[21] = biological target: Protein arginine N-methyltransferase 5 (Homo sapiens, UniProt O14744); assay: Inhibition of PRMT5 (unknown origin) using H4 1-24 peptide in presence of SAM; how it was run: as §1
[22] = biological target: Alpha-1B adrenergic receptor (Rattus norvegicus) (UniProt P15823); assay: Inhibition of rat Adrenergic alpha 1B receptor at 1 uM relative to control
[23] = biological target: Histone-lysine N-methyltransferase, H3 lysine-79 specific (Homo sapiens, UniProt Q8TEK3); assay: Binding affinity to recombinant N-terminal DOT1L (1 to 420 residues) (unknown origin) expressed in Escherichia coli (DE3) assessed as dissociation constant by SPR analysis
[24] = biological target: Beta-1 adrenergic receptor (Homo sapiens) (UniProt P08588); assay: Inhibition of human Adrenergic beta1 receptor at 1 uM relative to control
[25] = biological target: Histamine H1 receptor (Homo sapiens) (UniProt P35367); assay: Inhibition of human histamine H1 receptor at 1 uM relative to control
[26] = biological target: Mu-type opioid receptor (Homo sapiens) (UniProt P35372); assay: Inhibition of human MOP receptor at 1 uM relative to control
Homo sapiens [27] = species: Homo sapiens; assay: Inhibition of human nicotinic acetylcholine alpha at 1 uM relative to control
cells [28] = conditions: Homo sapiens, MCF-10A
[29] = biological target: Protein arginine N-methyltransferase 3 (Homo sapiens) (UniProt O60678); assay: Inhibition of PRMT3 (unknown origin) using H3 1-24 peptide in presence of SAM; how it was run: as §1
[30] = biological target: Alpha-1A adrenergic receptor (Rattus norvegicus) (UniProt P43140); assay: Inhibition of rat Adrenergic alpha 1A receptor at 1 uM relative to control
[31] = biological target: DNA (cytosine-5)-methyltransferase 1 (Homo sapiens) (UniProt P26358); assay: Inhibition of DNMT1 (unknown origin) using ds-DNA peptide in presence of SAM; how it was run: as §1
MV4-11 = assay: Downregulation of H3K79me2 in human MV4-11 cells habouring MLL/AF4 fusion protein measured upto 48 hrs by immuno blot analysis; format: functional, cell-based
Cord blood cell [32] = assay: Cytotoxicity against human Cord blood cell habouring TLS-ERG fusion protein assessed as reduction in cell viability at 1 to 5 uM incubated for 14 days by resazurin dye based […] assay; format: functional; conditions: dose 1-5 µM, time 14.0 day; how it was run: as §2
[33] = biological target: Histone-lysine N-methyltransferase SUV39H2 (Homo sapiens) (UniProt Q9H5I1); assay: Inhibition of SUV39H2 (unknown origin) using H3 1-25 peptide in presence of SAM; how it was run: as §1
Homo sapiens [34] = species: Homo sapiens; assay: Inhibition of PRC2 (unknown origin) using H3 21-44 peptide in presence of SAM; how it was run: as §1
[35] = biological target: Muscarinic acetylcholine receptor M2 (Homo sapiens) (UniProt P08172); assay: Inhibition of human muscarinic acetylcholine M2 receptor at 1 uM relative to control

5-hydroxytryptamine receptor 2B (Homo sapiens), sequence (P41595 whole entry): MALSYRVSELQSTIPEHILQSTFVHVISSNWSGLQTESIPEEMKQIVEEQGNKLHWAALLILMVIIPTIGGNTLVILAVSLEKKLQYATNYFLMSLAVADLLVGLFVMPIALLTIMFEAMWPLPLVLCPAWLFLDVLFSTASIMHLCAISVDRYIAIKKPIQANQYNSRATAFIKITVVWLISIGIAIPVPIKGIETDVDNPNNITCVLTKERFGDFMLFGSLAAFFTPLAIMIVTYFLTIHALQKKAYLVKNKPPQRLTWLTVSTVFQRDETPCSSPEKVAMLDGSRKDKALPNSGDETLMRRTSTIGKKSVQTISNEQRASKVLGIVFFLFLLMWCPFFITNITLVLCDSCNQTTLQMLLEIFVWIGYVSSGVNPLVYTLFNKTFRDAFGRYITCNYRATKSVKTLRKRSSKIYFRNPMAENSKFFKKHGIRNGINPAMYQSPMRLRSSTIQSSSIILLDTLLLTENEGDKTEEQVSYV
Muscarinic acetylcholine receptor M3 (Homo sapiens), sequence (P20309 whole entry, looked up): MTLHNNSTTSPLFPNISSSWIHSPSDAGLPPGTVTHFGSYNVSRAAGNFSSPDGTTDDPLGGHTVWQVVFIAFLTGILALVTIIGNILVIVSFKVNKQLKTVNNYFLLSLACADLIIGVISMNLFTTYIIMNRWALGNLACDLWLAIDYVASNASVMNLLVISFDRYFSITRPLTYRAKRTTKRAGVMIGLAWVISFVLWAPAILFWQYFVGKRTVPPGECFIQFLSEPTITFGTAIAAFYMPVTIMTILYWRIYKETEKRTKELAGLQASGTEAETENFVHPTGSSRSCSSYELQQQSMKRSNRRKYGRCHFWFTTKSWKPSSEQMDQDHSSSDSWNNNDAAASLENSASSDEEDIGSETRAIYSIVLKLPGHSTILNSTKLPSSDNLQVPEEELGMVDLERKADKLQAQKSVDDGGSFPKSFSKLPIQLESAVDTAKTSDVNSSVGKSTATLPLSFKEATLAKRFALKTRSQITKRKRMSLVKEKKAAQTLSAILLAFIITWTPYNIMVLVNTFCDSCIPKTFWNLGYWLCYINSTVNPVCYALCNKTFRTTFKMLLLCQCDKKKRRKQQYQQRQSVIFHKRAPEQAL
Cannabinoid receptor 1 (Homo sapiens), sequence (P21554 whole entry): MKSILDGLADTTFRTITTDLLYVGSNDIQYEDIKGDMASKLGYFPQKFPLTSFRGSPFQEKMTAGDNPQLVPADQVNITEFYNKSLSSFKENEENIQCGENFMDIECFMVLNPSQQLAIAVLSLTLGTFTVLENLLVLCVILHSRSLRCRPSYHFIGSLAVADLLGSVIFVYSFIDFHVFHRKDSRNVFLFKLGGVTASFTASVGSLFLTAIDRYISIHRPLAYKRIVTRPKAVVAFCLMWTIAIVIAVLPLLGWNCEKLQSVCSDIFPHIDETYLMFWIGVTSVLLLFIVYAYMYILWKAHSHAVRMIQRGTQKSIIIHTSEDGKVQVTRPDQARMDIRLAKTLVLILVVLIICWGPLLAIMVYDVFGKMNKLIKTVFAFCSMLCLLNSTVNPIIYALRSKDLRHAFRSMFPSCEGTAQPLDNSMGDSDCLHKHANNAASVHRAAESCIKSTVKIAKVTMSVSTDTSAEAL
Histone-lysine N-methyltransferase EHMT2 (Homo sapiens), sequence (Q96KQ7 whole entry): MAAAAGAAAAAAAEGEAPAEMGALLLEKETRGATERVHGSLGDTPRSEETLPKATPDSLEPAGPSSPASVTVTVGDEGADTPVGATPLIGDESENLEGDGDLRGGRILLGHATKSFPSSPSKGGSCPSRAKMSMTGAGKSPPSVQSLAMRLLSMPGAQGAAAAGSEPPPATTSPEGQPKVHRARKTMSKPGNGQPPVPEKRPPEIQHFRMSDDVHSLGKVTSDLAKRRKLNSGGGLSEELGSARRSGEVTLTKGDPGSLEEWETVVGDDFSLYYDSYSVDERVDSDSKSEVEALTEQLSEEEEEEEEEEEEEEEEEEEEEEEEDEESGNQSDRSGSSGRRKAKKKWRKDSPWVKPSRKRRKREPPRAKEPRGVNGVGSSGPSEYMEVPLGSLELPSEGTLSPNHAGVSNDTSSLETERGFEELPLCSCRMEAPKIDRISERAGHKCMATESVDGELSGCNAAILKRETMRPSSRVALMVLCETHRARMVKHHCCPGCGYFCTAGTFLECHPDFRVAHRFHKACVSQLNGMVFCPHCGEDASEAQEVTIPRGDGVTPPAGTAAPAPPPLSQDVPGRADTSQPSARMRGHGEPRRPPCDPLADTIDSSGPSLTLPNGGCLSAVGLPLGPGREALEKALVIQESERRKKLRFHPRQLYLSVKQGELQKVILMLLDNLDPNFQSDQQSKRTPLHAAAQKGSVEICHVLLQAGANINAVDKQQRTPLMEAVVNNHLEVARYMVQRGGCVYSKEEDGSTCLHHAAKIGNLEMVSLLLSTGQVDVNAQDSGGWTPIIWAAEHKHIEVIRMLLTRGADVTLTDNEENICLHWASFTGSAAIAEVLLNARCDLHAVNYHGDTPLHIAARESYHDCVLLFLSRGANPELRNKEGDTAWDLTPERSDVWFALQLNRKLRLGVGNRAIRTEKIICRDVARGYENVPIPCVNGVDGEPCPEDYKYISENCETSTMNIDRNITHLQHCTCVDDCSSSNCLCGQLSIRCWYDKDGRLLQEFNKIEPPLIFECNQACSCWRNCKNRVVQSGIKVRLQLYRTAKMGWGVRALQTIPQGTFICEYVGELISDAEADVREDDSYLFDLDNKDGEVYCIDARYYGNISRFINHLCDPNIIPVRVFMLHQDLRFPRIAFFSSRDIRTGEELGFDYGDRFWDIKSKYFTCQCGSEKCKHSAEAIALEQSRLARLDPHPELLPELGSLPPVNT
Histone-lysine N-methyltransferase, H3 lysine-79 specific, sequence (Q8TEK3 whole entry, the tested form may be a part): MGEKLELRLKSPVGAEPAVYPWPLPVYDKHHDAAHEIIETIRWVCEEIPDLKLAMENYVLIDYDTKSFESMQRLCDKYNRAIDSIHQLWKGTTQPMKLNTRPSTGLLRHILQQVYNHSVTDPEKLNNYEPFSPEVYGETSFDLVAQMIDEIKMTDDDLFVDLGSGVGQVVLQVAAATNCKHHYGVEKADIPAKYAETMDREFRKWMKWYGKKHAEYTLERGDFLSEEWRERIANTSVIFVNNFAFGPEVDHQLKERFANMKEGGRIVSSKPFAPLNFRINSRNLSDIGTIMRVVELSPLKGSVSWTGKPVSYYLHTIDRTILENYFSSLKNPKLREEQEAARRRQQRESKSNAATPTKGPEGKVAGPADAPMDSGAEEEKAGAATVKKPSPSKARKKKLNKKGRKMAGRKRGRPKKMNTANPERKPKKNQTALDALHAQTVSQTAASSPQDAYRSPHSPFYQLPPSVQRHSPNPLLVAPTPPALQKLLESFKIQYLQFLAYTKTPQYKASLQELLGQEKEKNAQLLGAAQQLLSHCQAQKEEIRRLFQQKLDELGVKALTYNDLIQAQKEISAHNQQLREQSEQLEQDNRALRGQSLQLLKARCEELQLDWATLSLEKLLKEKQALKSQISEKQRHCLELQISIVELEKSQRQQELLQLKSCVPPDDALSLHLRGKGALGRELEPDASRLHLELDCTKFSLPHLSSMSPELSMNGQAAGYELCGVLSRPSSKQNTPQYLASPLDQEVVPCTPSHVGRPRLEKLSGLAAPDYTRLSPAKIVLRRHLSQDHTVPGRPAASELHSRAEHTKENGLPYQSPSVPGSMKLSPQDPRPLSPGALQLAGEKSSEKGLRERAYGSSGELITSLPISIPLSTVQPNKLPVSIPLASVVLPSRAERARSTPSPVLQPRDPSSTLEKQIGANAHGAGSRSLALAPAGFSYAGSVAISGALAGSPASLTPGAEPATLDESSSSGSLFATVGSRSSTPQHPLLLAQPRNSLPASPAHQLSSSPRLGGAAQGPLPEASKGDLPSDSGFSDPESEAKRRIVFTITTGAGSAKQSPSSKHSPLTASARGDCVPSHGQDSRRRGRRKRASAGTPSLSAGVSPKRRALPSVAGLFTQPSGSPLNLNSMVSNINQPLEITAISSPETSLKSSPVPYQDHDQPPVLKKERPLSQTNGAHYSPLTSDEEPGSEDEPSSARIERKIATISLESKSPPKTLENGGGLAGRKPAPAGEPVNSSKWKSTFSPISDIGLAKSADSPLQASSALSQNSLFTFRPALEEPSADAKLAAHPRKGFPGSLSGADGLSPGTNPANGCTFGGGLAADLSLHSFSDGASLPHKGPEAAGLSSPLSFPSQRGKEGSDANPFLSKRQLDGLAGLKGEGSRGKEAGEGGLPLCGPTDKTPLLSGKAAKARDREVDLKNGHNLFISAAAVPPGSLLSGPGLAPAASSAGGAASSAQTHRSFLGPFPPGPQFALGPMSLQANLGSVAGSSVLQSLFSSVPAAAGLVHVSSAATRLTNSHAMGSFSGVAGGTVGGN
Alpha-2A adrenergic receptor (Homo sapiens), sequence (P08913 whole entry): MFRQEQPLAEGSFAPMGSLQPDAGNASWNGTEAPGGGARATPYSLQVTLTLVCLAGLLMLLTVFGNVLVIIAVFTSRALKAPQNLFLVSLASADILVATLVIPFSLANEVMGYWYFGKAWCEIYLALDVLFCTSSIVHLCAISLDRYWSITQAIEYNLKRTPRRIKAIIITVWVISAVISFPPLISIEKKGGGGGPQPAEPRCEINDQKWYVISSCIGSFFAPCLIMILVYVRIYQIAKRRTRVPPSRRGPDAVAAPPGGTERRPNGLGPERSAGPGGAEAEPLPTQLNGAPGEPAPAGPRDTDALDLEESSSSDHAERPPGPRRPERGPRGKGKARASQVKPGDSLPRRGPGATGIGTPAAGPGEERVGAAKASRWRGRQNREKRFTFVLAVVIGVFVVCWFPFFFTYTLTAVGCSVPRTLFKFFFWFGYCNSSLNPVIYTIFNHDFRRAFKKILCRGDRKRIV

Compound: CC(C)N(CCCNC(=O)Nc1ccc(C(C)(C)C)cc1)C[C@H]1O[C@@H](n2cc(Br)c3c(N)ncnc32)[C@H](O)[C@@H]1O
- inhibition (Rattus norvegicus [1]): 19%
- inhibition [2]: -3%
- inhibition [3]: 13%
- IC50 (cells [4]): 2.65 nM
- inhibition [5]: inactive
- inhibition [6]: inactive
- inhibition [7]: 0%
- inhibition [8]: -5%
- Papp B→A at 1.5 h, 10 µM [9]: 10.6 ×10⁻⁶ cm/s
- Activity (Cord blood cell [10]): Active
- inhibition (Rattus norvegicus [11]): 2%
- inhibition [12]: 19%
- inhibition [13]: 8%
- inhibition at 1 µM (hERG (KCNH2)): -15%
- inhibition [14]: 7%
- inhibition (MOLM-13): Active
- inhibition [15]: inactive
- inhibition [16]: -4%
- inhibition [17]: inactive
- inhibition (Rattus norvegicus [18]): 10%
- inhibition [19]: 5%
- inhibition [20]: inactive
- inhibition [21]: inactive
- inhibition [22]: 17%
- Kd [23]: 0.0561 nM
- inhibition [24]: -1%
- inhibition [25]: -1%
- inhibition [26]: -3%
- inhibition (Homo sapiens [27]): -1%
- IC50 (cells [28]): 8.8 nM
- inhibition [29]: inactive
- inhibition [30]: 22%
- inhibition [31]: inactive
- Activity (MV4-11): Active
- Activity (Cord blood cell [32]): inactive
- inhibition [33]: inactive
- inhibition (Homo sapiens [34]): inactive
- inhibition [35]: 7%
